TRPC4 act: opens the mouse TRPC4 cation channel; Q9QUQ5; 310,000 tested, 0.49% active; AID 2237; HEK293 TRPC4beta/mu-opioid, Fluo4 calcium fluorescence; active compounds read high; B-score at 10 µM;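 active = B-score above 5 SD of library B-scores, and initial fluorescence ratio not above library mean plus 5 SD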;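 also: positive B-score marks a calcium rise read as TRPC4 activation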
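System: HEK293 cells stably co-expressing mouse TRPC4beta and mu-opioid receptor; Schedule: Fluo4 dye loading 45 min at room temperature, 110 s recording; Detection: Fluo4 fluorescence, kinetic; Evaluation: B-scored integrated calcium fluorescence ratio; Controls: buffer (low) and maximal DAMGO (high).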
TRPC6 inhibitor: blocks the mouse TRPC6 cation channel; HEK293-TRPC6, membrane potential dye, ACh-evoked depolarization; active compounds read low; 310,000 tested, 1.1% active; B-score at 10 µM; Q61143;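 active = B-score under library mean minus 3 SD, initial fluorescence not abnormally high, positive integrated signal ratio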;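 also: B-score derived from integrated fluorescence ratio over the kinetic read; more negative B-score means stronger inhibition of depolarization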
TRPC6 activator: activates the mouse TRPC6 cation channel | B-score at 10 µM | 310,000 tested, 0.13% active | HEK293-TRPC6 membrane potential dye fluorescence; active compounds read high;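 active = B-score of the integrated fluorescence ratio above library mean plus 3 SD, and starting fluorescence ratio within library mean plus 5 SD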;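 also: higher score means more depolarization so channel activation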
TRPC4 block: blocks the mouse TRPC4 cation channel; Q9QUQ5; HEK293 TRPC4beta/mu-opioid, DAMGO-evoked Fluo4 calcium flux; active compounds read low; B-score at 10 µM; 300,000 tested, 0.39% active; AID 2247;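 active = B-score over 3 SD under the library average, no early fluorescence shift, positive overall ratio signal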
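material = TRPC4beta/mu-opioid receptor HEK293 cell line | probe or stimulus = sequential submaximal and maximal DAMGO stimulation | compound dosing = one concentration per compound | measured by = Fluo4 Ca2+ flux fluorescence | evaluation = integrated fluorescence ratio relative to baseline, converted to per-well B score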
TRPC4 potent: allosterically enhances the mouse TRPC4 cation channel; Q9QUQ5; HEK293 TRPC4beta/mu-opioid, DAMGO EC20, Fluo-4 Ca2+ flux; active compounds read high; B-score at 10 µM; 310,000 tested, 0.42% active; AID 2227;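 active = B-score of calcium response area above 5 SD of library B-scores, with initial fluorescence ratio within 5 SD of library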
A number is an active result; i = inactive. A selection: hits, their analogues and other compounds. The true share with any hit is near 2.3%.

SMILES | TRPC4 act | TRPC6 inhibitor | TRPC6 activator | TRPC4 block | TRPC4 potent
Cc1ccc(N2C(=O)c3cccc4cccc(c34)C2=O)cc1 | i | i | i | i | i
N=c1c2c(-c3ccccc3)c(-c3ccccc3)n(Cc3ccccc3)c2ncn1CCCn1ccnc1 | i | -6.6 | i | i | i
CCOc1ccccc1Nc1nnc(SCc2nnc(-c3cc(OC)c(OC)c(OC)c3)o2)s1 | i | i | i | i | 21
Cc1cc(C(=O)NC2CCCCC2C)c2ccccc2n1 (stereo not drawn) | i | i | i | i | i
COC(=O)CSc1nn(-c2ccc(F)cc2)c(=S)s1 | i | i | i | -5 | i
CC(NS(=O)(=O)c1ccc(OCC(=O)NCc2ccncc2)cc1)c1ccccc1 (stereo not drawn) | i | i | i | i | i
CC1(C)CC(NC(=O)c2cc(COc3cccc(C(F)(F)F)c3)on2)CCO1 (stereo not drawn) | i | i | i | -6 | i
CC(=O)c1ccc(N2CCN(C(=O)c3cc4c(s3)CCCC4)CC2)cc1 | i | i | i | i | 10
Clc1ccc(OCCn2ccnc2)cc1Cl | 57 | i | i | i | 14
O=C(O)C1C2C=CC(C2)C1C(=O)NC1CCN(Cc2ccccc2)CC1 (stereo not drawn) | 122 | i | i | i | i
Cc1ccccc1OCC(=O)N/N=C1\SCC(=O)N1Cc1ccccc1 | i | i | i | i | i
COc1ccc(C(=O)Nc2nc(-c3cccs3)cs2)cc1 | i | i | i | -7 | i
COc1cccc(C2=NN(C(=O)c3ccco3)C(c3ccco3)C2)c1 (stereo not drawn) | i | i | i | -6 | i
O=C1NC(c2ccccc2)=C(c2nc3ccccc3s2)C(c2ccccc2)N1 (stereo not drawn) | i | i | i | i | 19
Cn1cc(C(=O)Nc2ccc(C#N)cc2)c2ccccc2c1=O | i | i | i | i | i
N#CCCN(C(=O)COC(=O)Cc1ccc(Br)cc1)c1ccccc1 | i | i | i | i | i
Cn1c2ccccc2c(=O)c2cc(C#CC3(O)CCCCC3)ccc21 | i | i | i | i | i
CC1CCCN(c2c([N+](=O)[O-])cc(C(=O)O)cc2[N+](=O)[O-])C1 (stereo not drawn) | i | i | i | -5 | i
COc1cccc(CC(=O)NC2CCCN(Cc3ccc(Cl)cc3)C2)c1 (stereo not drawn) | i | i | i | i | 14
COc1ccc(-c2cn(CCO)nc2-c2ccc(OC)cc2)cc1 | i | i | i | i | i
COc1cc(=O)n2c(-c3ccccc3)csc2n1 | i | i | i | -7 | i
COc1ccc(/C=N/Nc2cc(C)nc3ccc(OC)cc23)c(OC)c1 | i | -5.4 | i | i | i
O=C(c1cc2c(s1)CCCCC2)N1CCN(c2ncccn2)CC1 | i | i | i | i | i
Cc1ccc(C(C)C)c(OCCCCN2CCNCC2)c1 | i | i | i | i | 18
Cc1noc(C)c1CCC(=O)NC1CCCN(Cc2ccc(CC(C)C)cc2)C1 (stereo not drawn) | 101 | i | i | i | i
SMILES | TRPC4 act | TRPC6 inhibitor | TRPC6 activator | TRPC4 block | TRPC4 potent
N=c1c(C(=O)NCc2ccc(F)cc2)cc2c(=O)n3ccccc3nc2n1Cc1ccco1 | i | i | i | i | 15
CC(C)C[C@@H](CN=[N+]=[N-])N1CCN(C)CCC1=O | i | i | i | i | i
O=C(OCc1nc2ccsc2c(=O)[nH]1)c1ccc(Cl)s1 | i | i | i | i | i
O=c1cc(-c2ccccc2)oc2ccc(O)cc12 | i | i | i | i | i
CN(Cc1ccccc1NCC(=O)Nc1ccccc1C#N)C1CCCCC1 | i | i | i | -6 | i
CCOc1ccc(-n2cnnn2)cc1S(=O)(=O)NCc1ccccc1 | i | i | i | -7 | i
CCOC(=O)C1(Cc2ccccc2)CCN(Cc2cnn(CC)c2)CC1 | 124 | i | i | i | i
Cc1ccc(C)c(CN2CCC(CNC(=O)CCc3nnc4ccc(N5CCCCC5)nn34)CC2)c1 | 126 | i | i | i | i
Cc1ccc(N(CC(=O)NCc2ccc3c(c2)OCO3)C(=O)c2csnn2)cc1 | i | i | i | i | i
CCC(=O)Nc1cc2c3c(c1)CCN3C(=O)CC2 | i | i | i | i | i
Cc1ccc(N/C(N)=N/c2nc3c(c(=O)[nH]2)CCCC3)c(C)c1 | i | i | i | i | i
CN1CCN(c2ccc([N+](=O)[O-])cc2C(=O)c2ccccc2)CC1 | i | i | i | i | i
Cc1ccc(C(=O)N2CCC3(CC2)Oc2ccc(F)cc2C(=O)C32CC(c3ccccc3)=NO2)s1 (stereo not drawn) | i | i | i | i | i
Cc1ccc(S(=O)(=O)N2CCN(C(=O)c3cccs3)CC2)c(C)c1 | i | i | i | i | 11
COc1cccc(N2C(=O)CC(N3CCN(CCN=CC4=C(O)CC(C)(C)CC4=O)CC3)C2=O)c1 (stereo not drawn) | i | i | i | i | 16
Cc1cccc(N2CCN(C(=O)CN3CCOc4ccccc43)CC2C)c1 (stereo not drawn) | i | i | i | i | i
CCn1nnc(NC(=O)C(c2ccccc2)c2ccccc2)n1 | i | i | i | i | i
CCN(c1ccccc1)S(=O)(=O)c1ccc(Cl)c(NC(=O)CN2CCCCCC2)c1 | i | i | 18.5 | i | i
CCn1c(=O)c2sccc2n2c(CCCC(=O)NC3CCN(Cc4ccccc4)CC3)nnc12 | i | i | i | i | 14
Nc1c2c(nc3c1CCCC3)CCCC2 (tested in a mixture with another compound) | i | i | i | -6 | i
O=C(COC(=O)c1ccc(Cl)nc1)NCCC1=CCCCC1 | i | i | i | i | i
COc1ccc(OC)c2[nH]c(=O)c(CCNC(=O)c3cccs3)cc12 | i | i | i | i | i
O=C(CN(Cc1ccccc1)S(=O)(=O)c1ccc(F)cc1)NCc1cccnc1 | i | i | i | i | i
CCOC(=O)c1c(N)sc2c1CCCC2 | i | i | i | i | i
CCC(CC)c1nnc(NC(=O)c2c(C)nn(Cc3ccccc3Cl)c2C)s1 | i | i | i | i | 21
SMILES | TRPC4 act | TRPC6 inhibitor | TRPC6 activator | TRPC4 block | TRPC4 potent
O=C(NCC1CCCN1S(=O)(=O)c1cccs1)C(=O)Nc1ccccc1Cl (stereo not drawn) | i | i | i | i | i
CN1CCC(=C2c3ccccc3CCc3sccc32)CC1 | i | -6.65 | i | i | i
O=C(N/N=C/c1c(Cl)[nH]c2ccccc12)c1ccc2c(c1)OCCO2 | i | i | i | i | i
O=[N+]([O-])c1ccccc1CN1CCN(S(=O)(=O)c2ccccc2)CC1 | i | i | i | i | 17
COc1ccc(S(=O)(=O)N2CCN(Cc3ccc4c(c3)OCO4)CC2)cc1 | i | i | i | i | i
COc1ccc(C2CC(=O)C=C(NCc3ccccc3)C2)cc1 (stereo not drawn) | i | i | i | i | i
CCCNC(=O)c1nnsc1S(=O)c1ccc(Cl)cc1 (stereo not drawn) | i | i | i | -6 | i

Source: PubChem BioAssay
